ChEMBL document CHEMBL4725354 (J Med Chem, 2020)

tested on: MDCK-II; test: Cytotoxicity against MDCK2 cells assessed as reduction in cell viability at 10 uM after 72 hrs by MTT assay; type: cell-based, Canis lupus familiaris; settings: dog; call rule not given here
In short: (§1)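 Single-concentration screen at 10 µM in MDCK II BCRP and parental MDCK II cells. MTT assay, 72 h at 37 °C, 5% CO2. Viability referenced to culture medium (100%) and 10% DMSO (0%). Mean ± SEM of at least three independent experiments with duplicates.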

Compound	Activity
Cc1cc(Nc2cccc(Br)c2)nc(-c2ccccc2)n1	Non-Toxic
Cc1cc(Nc2ccc3c(c2)OCCO3)nc(-c2ccccc2)n1	Non-Toxic
Cc1cc(Nc2ccc(F)c([N+](=O)[O-])c2)nc(-c2ccccc2)n1	Non-Toxic
COc1ccc(Nc2cc(C)nc(-c3ccccc3)n2)cc1C(F)(F)F	Toxic
Cc1cc(Nc2ccc(F)c(C#N)c2)nc(-c2ccccc2)n1	Non-Toxic

tested on: not listed separately; test: Growth inhibition of MDCK2 cells over expressing human ABCG2 after 72 hrs by MTT assay; type: ADME, cell-based, Canis lupus familiaris, MDCK-II; settings: dog, MDCK2 cells overexpressing human ABCG2
In short: (§2)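 MTT viability assay. Compound dilutions in culture medium (3.2 to 1000 µM as prepared). About 2,000 cells per well, 72 h at 37 °C, 5% CO2. Culture medium set as 100% and 10% DMSO as 0% viability. MTT added for 1 h, formazan dissolved in DMSO, absorbance read at 570 nm with 690 nm background. GI50 from nonlinear regression of absorbance vs log concentration; at least three independent experiments, duplicates, mean ± SEM.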

Compound	GI50 at 72 h [nM]
COc1ccc(Nc2cc(C)nc(-c3ccccc3)n2)cc1C(F)(F)F	8400
Cc1cc(Nc2ccc(F)c(C#N)c2)nc(-c2ccccc2)n1	96700

biological target: T1, ATP-dependent translocase ABCB1 (Homo sapiens, UniProt P08183); test: Inhibition of human ABCB1 expressed in A2780/ADR cells preincubated for 30 mins followed by calcein AM addition and measured every 60 secs for 60 mins by fluorescence assay; type: cell-based; settings: not given
In short: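 ABCB1 in A2780/ADR cells (kept resistant by one passage in 1 µM doxorubicin every 10 passages). 30,000 cells per well in Krebs-HEPES buffer, preincubated 30 min at 37 °C with inhibitor. Calcein AM added from a 3.125 µM solution. Fluorescence (ex 485, em 520 nm) read every 60 s for 60 min. Initial linear slopes vs log concentration fitted to give IC50.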

T1 sequence (P08183 whole entry): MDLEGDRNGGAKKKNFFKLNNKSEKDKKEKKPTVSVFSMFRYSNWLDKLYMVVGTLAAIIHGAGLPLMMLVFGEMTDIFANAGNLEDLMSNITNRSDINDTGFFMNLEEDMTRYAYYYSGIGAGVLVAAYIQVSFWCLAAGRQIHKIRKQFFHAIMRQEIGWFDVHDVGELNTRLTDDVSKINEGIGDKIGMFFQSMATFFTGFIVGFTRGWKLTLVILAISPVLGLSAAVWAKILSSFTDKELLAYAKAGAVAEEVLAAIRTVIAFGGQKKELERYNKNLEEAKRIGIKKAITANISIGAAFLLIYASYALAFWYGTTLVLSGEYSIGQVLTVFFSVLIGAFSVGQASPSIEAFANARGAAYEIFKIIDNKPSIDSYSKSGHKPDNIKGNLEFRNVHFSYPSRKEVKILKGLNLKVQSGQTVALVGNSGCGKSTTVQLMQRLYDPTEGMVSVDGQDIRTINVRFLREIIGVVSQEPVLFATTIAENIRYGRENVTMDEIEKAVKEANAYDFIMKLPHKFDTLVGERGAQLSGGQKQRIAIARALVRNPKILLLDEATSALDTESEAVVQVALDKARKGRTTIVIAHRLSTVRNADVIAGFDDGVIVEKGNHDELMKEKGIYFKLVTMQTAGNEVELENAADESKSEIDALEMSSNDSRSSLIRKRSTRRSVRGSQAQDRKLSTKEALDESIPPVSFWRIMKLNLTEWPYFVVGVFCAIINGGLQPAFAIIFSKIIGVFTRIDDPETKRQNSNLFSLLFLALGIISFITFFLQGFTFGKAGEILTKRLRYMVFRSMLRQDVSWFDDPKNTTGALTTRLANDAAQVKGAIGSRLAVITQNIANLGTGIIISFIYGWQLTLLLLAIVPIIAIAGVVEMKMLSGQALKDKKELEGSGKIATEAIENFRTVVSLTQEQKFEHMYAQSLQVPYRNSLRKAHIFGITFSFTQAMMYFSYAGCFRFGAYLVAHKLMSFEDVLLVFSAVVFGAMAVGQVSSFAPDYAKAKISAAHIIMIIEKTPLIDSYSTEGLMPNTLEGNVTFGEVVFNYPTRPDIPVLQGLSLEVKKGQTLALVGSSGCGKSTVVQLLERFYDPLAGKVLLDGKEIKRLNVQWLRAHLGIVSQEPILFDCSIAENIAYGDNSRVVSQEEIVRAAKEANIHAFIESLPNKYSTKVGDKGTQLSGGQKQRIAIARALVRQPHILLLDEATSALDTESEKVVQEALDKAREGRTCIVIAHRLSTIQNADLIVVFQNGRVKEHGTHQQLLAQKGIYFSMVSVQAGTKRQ

Compound	IC50 [nM]
Cc1cc(Nc2cccc(Br)c2)nc(-c2ccccc2)n1	7140
Cc1cc(Nc2ccc3c(c2)OCCO3)nc(-c2ccccc2)n1	13100
COc1ccc(Nc2cc(C)nc(-c3ccccc3)n2)cc1C(F)(F)F	7300

tested on: MDCK-II; test: Cytotoxicity against MDCK2 cells over expressing human ABCG2 at 10 uM assessed as reduction in cell viability after 72 hrs by MTT assay; type: ADME, cell-based, Canis lupus familiaris; settings: dog; in short: as §1

Compound	Activity
Cc1cc(Nc2cccc(Br)c2)nc(-c2ccccc2)n1	Non-Toxic
Cc1cc(Nc2ccc3c(c2)OCCO3)nc(-c2ccccc2)n1	Non-Toxic
Cc1cc(Nc2ccc(F)c([N+](=O)[O-])c2)nc(-c2ccccc2)n1	Non-Toxic
COc1ccc(Nc2cc(C)nc(-c3ccccc3)n2)cc1C(F)(F)F	Toxic
Cc1cc(Nc2ccc(F)c(C#N)c2)nc(-c2ccccc2)n1	Non-Toxic

biological target: T1, ATP-dependent translocase ABCB1; test: Inhibition of human ABCB1-mediated multidrug resistance in human A2780/ADR cells assessed as potentiation of doxorubicin-induced cytotoxicity by measuring half maximal reversal concentration after 72 hrs by MTT assay; type: cell-based; settings: not given

Compound	inhibition (INH)
Cc1cc(Nc2cccc(Br)c2)nc(-c2ccccc2)n1	Not Active
COc1ccc(Nc2cc(C)nc(-c3ccccc3)n2)cc1C(F)(F)F	Not Active

tested on: not listed separately; test: Growth inhibition of MDCK2 cells after 72 hrs by MTT assay; type: cell-based, Canis lupus familiaris, MDCK-II; settings: dog; in short: as §2

Compound	GI50 at 72 h [nM]
COc1ccc(Nc2cc(C)nc(-c3ccccc3)n2)cc1C(F)(F)F	10100
Cc1cc(Nc2ccc(F)c(C#N)c2)nc(-c2ccccc2)n1	102000

biological target: T2, ABCG2 (Homo sapiens, UniProt Q9UNQ0); test: Inhibition of human ABCG2 expressed in MDCK2 cells co-expressing GFP preincubated for 15 mins followed by pheophorbideA addition and measured after 2 hrs by flow cytometric analysis relative to control; type: cell-based, MDCK-II; settings: probe pheophorbide A, read-out: Imax
T2 sequence (Q9UNQ0 whole entry): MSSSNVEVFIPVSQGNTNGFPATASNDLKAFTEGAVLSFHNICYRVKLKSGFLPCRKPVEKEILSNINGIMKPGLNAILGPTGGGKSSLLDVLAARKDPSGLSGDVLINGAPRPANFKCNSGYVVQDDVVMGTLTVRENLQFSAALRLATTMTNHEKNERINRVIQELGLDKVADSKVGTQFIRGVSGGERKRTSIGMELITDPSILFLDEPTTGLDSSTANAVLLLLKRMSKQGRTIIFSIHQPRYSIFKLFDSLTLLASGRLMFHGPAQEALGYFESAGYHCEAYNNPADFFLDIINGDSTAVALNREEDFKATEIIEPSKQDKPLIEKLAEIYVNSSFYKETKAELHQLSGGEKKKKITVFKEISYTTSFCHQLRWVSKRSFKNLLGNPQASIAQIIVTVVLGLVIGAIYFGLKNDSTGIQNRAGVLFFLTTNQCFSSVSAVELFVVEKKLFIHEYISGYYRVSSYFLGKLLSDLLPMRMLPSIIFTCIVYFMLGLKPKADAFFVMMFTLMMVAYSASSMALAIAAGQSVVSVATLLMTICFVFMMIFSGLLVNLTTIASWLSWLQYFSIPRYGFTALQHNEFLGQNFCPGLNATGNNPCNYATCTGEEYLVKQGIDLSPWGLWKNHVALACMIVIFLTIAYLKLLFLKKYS

Compound	Emax at 2 h [%]
Cc1cc(Nc2cccc(Br)c2)nc(-c2ccccc2)n1	83
Cc1cc(Nc2ccc3c(c2)OCCO3)nc(-c2ccccc2)n1	100
Cc1cc(Nc2ccc(F)c([N+](=O)[O-])c2)nc(-c2ccccc2)n1	100
COc1ccc(Nc2cc(C)nc(-c3ccccc3)n2)cc1C(F)(F)F	83
Cc1cc(Nc2ccc(F)c(C#N)c2)nc(-c2ccccc2)n1	59

tested on: ABCG2; test: Therapeutic ratio of GI50 for Growth inhibition of MDCK2 cells over expressing human ABCG2 to IC50 for inhibition of human ABCG2 expressed in MDCK2 cells co-expressing GFP preincubated for 15 mins followed by pheophorbideA addition and measured after 2 hrs by flow cytometric analysis; type: toxicity, cell-based; settings: dog, MDCK2 cells overexpressing human ABCG2, probe pheophorbide A; read-out: TI

Compound	selectivity ratio at 2 h
COc1ccc(Nc2cc(C)nc(-c3ccccc3)n2)cc1C(F)(F)F	15
Cc1cc(Nc2ccc(F)c(C#N)c2)nc(-c2ccccc2)n1	1120

biological target: T2, ABCG2; test: Inhibition of human ABCG2 expressed in MDCK2 cells co-expressing GFP preincubated for 30 mins followed by Hoechst 33342 addition and measured every 60 sec for 120 mins by fluorescence assay relative to control; type: cell-based, MDCK-II; settings: probe Hoechst 33342, read-out: Imax
In short: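 MDCK II cells transfected with human ABCG2 cDNA C-terminally fused to GFP. Steady-state means vs log concentration fitted by 3- or 4-parameter logistic to give IC50.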

Compound	Emax at 2 h [%]
Cc1cc(Nc2cccc(Br)c2)nc(-c2ccccc2)n1	100
Cc1cc(Nc2ccc3c(c2)OCCO3)nc(-c2ccccc2)n1	100
Cc1cc(Nc2ccc(F)c([N+](=O)[O-])c2)nc(-c2ccccc2)n1	100
COc1ccc(Nc2cc(C)nc(-c3ccccc3)n2)cc1C(F)(F)F	100
Cc1cc(Nc2ccc(F)c(C#N)c2)nc(-c2ccccc2)n1	100

biological target: T3, Broad substrate specificity ATP-binding cassette transporter ABCG2 (Homo sapiens, UniProt Q9UNQ0); test: Inhibition of human ABCG2 expressed in MDCK2 cells co-expressing GFP preincubated for 15 mins followed by pheophorbideA addition and measured after 2 hrs by flow cytometric analysis; type: cell-based, MDCK-II; settings: not given
T3 sequence (Q9UNQ0 whole entry): T2 sequence (Q9UNQ0 whole entry)
In short: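 Pheophorbide A added to 0.5 µM final and incubated 2 h. Read by flow cytometry (ex 488, em 695/50 nm); GFP expression checked at 525/30 nm. IC50 from 3- or 4-parameter logistic fit.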

Compound	IC50 [nM]
Cc1cc(Nc2cccc(Br)c2)nc(-c2ccccc2)n1	386
Cc1cc(Nc2ccc3c(c2)OCCO3)nc(-c2ccccc2)n1	1630
Cc1cc(Nc2ccc(F)c([N+](=O)[O-])c2)nc(-c2ccccc2)n1	771
COc1ccc(Nc2cc(C)nc(-c3ccccc3)n2)cc1C(F)(F)F	544
Cc1cc(Nc2ccc(F)c(C#N)c2)nc(-c2ccccc2)n1	86.1

tested on: ABCG2; test: Therapeutic ratio of GI50 for Growth inhibition of MDCK2 cells over expressing human ABCG2 to IC50 for inhibition of human ABCG2 expressed in MDCK2 cells co-expressing GFP preincubated for 30 mins followed by Hoechst 33342 addition and measured every 60 sec for 120 mins by fluorescence assay; type: toxicity, cell-based; settings: dog, MDCK2 cells overexpressing human ABCG2, probe Hoechst 33342; read-out: TI

Compound	selectivity ratio
COc1ccc(Nc2cc(C)nc(-c3ccccc3)n2)cc1C(F)(F)F	14
Cc1cc(Nc2ccc(F)c(C#N)c2)nc(-c2ccccc2)n1	315

biological target: T3, Broad substrate specificity ATP-binding cassette transporter ABCG2; test: Inhibition of human ABCG2 expressed in MDCK2 cells co-expressing GFP preincubated for 30 mins followed by Hoechst 33342 addition and measured every 60 sec for 120 mins by fluorescence assay; type: cell-based, MDCK-II; settings: not given
In short: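 MDCK II cells transfected with human ABCG2 cDNA C-terminally fused to GFP. Hoechst 33342 added at 1 µM final. Fluorescence (ex 355, em 460 nm) read every 60 s for 120 min. Steady-state means vs log concentration fitted by 3- or 4-parameter logistic to give IC50.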

Compound	IC50 [nM]
Cc1cc(Nc2cccc(Br)c2)nc(-c2ccccc2)n1	892
Cc1cc(Nc2ccc3c(c2)OCCO3)nc(-c2ccccc2)n1	808
Cc1cc(Nc2ccc(F)c([N+](=O)[O-])c2)nc(-c2ccccc2)n1	1010
COc1ccc(Nc2cc(C)nc(-c3ccccc3)n2)cc1C(F)(F)F	598
Cc1cc(Nc2ccc(F)c(C#N)c2)nc(-c2ccccc2)n1	307

biological target: Multidrug resistance-associated protein 1 (Homo sapiens, UniProt P33527); test: Inhibition of human ABCC1-mediated multidrug resistance in MDCK2 cells assessed as potentiation of doxorubicin-induced cytotoxicity by measuring half maximal reversal concentration after 72 hrs by MTT assay; type: cell-based; settings: mdck-ii
Sequence (P33527 whole entry): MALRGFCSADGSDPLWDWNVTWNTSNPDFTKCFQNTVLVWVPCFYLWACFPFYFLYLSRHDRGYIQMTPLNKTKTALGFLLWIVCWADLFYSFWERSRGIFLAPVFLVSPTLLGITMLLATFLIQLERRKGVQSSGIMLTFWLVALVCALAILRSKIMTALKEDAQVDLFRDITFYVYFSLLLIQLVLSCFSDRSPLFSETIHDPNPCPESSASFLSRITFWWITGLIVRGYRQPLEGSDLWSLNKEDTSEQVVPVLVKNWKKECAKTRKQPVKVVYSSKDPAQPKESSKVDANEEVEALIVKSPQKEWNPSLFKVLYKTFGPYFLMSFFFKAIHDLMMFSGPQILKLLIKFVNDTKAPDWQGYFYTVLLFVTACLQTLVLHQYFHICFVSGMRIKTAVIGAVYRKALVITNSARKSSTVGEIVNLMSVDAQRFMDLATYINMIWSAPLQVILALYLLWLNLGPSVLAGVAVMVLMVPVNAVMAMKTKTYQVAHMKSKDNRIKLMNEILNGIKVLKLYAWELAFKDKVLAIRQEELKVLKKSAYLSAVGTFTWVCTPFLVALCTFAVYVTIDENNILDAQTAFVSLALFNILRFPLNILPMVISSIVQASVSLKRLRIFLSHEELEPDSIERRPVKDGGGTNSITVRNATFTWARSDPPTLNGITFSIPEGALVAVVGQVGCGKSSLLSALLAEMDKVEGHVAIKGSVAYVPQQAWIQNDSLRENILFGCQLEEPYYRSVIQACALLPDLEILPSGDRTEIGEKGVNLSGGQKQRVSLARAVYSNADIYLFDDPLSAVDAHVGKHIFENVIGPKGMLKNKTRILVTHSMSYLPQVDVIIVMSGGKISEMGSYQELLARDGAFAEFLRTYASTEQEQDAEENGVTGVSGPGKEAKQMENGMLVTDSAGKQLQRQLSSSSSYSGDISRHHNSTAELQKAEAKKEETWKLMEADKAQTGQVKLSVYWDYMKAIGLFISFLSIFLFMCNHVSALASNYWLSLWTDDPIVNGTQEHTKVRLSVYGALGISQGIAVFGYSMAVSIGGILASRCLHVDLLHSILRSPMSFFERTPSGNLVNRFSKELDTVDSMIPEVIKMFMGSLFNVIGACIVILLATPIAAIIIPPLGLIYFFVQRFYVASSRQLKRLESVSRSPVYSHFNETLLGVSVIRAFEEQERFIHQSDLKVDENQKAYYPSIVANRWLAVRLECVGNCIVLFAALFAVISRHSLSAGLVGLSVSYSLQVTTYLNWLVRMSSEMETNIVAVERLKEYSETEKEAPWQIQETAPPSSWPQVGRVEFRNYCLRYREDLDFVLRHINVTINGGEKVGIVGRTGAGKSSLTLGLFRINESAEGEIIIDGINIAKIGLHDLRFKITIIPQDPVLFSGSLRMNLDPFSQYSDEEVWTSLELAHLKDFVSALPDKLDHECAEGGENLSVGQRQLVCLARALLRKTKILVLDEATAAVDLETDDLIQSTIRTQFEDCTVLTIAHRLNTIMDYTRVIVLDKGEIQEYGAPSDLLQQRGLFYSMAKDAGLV

Compound	inhibition (INH)
Cc1cc(Nc2cccc(Br)c2)nc(-c2ccccc2)n1	Not Active
COc1ccc(Nc2cc(C)nc(-c3ccccc3)n2)cc1C(F)(F)F	Not Active
